Experimental findings from ChEMBL document CHEMBL2086318, “Synthesis and in vitro antimycobacterial activity of 2-methoxybenzanilides and their thioxo analogues” (Eur J Med Chem, 2012) are described below.

Converted amounts (≈) assume the structure as drawn.

By MIC is commonly meant the least concentration at which growth counts as inhibited. The low end stands for inhibition by little substance, the high end for a need for much substance.

Common to all, as to assay type: functional
For experiment [1], the system named is Mycobacterium tuberculosis. The experiment is described as follows: Antimycobacterial activity against Mycobacterium tuberculosis My 331/88 after 14 days by micromethod. Conditions: My 331/88, 336 h. A digest of the protocol: (§1)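 MIC by micromethod at 37 °C, read after 14 and 21 days. Inocula were M. tuberculosis My 331/88 at 10^-3 dilution and M. avium My 330/88 at 10^-5 dilution. Compounds added in DMSO across 1000, 500, 250, 125, 62.5, 32, 16, 8, 4, 2, 1 and 0.5; isoniazid standard in sterile water. MIC taken as the lowest concentration inhibiting growth.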

For experiment [2], the system named is Mycobacterium kansasii. Nature of the experiment: Antimycobacterial activity against Mycobacterium kansasii My 6509/96 clinical isolate after 14 days by micromethod. The conditions noted are these: My 6509/96, 336 h.
For experiment [3], the system named is Mycobacterium kansasii. The experiment is described as follows: Antimycobacterial activity against Mycobacterium kansasii My 235/80 after 7 days by micromethod. The conditions noted are these: My 235/80, 168 h.
Experiment [4] concerns Mycobacterium kansasii. Nature of the experiment: Antimycobacterial activity against Mycobacterium kansasii My 6509/96 clinical isolate after 7 days by micromethod. Conditions: My 6509/96, 168 h.
In experiment [5] the test system is Mycobacterium kansasii. The experiment is described as follows: Antimycobacterial activity against Mycobacterium kansasii My 6509/96 clinical isolate after 21 days by micromethod. Conditions: My 6509/96, 504 h.
For experiment [6], the system named is Mycobacterium tuberculosis. The experiment is described as follows: Antimycobacterial activity against Mycobacterium tuberculosis My 331/88 after 21 days by micromethod. The conditions noted are these: My 331/88, 504 h. A digest of the protocol:
as §1

The test system of experiment [7] is Mycobacterium kansasii. Nature of the experiment: Antimycobacterial activity against Mycobacterium kansasii My 235/80 after 21 days by micromethod. Conditions: My 235/80, 504 h.
The test system of experiment [8] is Mycobacterium kansasii. The experiment is described as follows: Antimycobacterial activity against Mycobacterium kansasii My 235/80 after 14 days by micromethod. Conditions: My 235/80, 336 h.
Experiment [9] relates to Mycobacterium avium. The experiment is described as follows: Antimycobacterial activity against Mycobacterium avium My 330/88 after 14 days by micromethod. Conditions: My 330/88, 336 h.
Experiment [10] concerns Mycobacterium avium. The experiment is described as follows: Antimycobacterial activity against Mycobacterium avium My 330/88 after 21 days by micromethod. The conditions noted are these: My 330/88, 504 h.

Take `COc1cc(Cl)ccc1C(=O)Nc1cccc(Br)c1`: the MIC in [1] was found to be 250 µM (≈ 85.2 µg/mL); in the experiment with Mycobacterium kansasii [2] it was 125 µM (≈ 42.6 µg/mL); against Mycobacterium kansasii [3] it was 125 µM (≈ 42.6 µg/mL); against Mycobacterium kansasii [4], 125 µM (≈ 42.6 µg/mL); with Mycobacterium kansasii [5], 125 µM (≈ 42.6 µg/mL); in [6], 250 µM (≈ 85.2 µg/mL). Further, the MIC in the experiment with Mycobacterium kansasii [7], against Mycobacterium kansasii [8], against Mycobacterium avium [9] and against Mycobacterium avium [10] was 125 µM (≈ 42.6 µg/mL) in each case.

Turning to `COc1cc(Cl)ccc1C(=S)Nc1cccc([N+](=O)[O-])c1`, the MIC in [1] turned out to be 8 µM (≈ 2.58 µg/mL); in the experiment with Mycobacterium kansasii [2], 16 µM (≈ 5.16 µg/mL); against Mycobacterium kansasii [3], 32 µM (≈ 10.3 µg/mL); against Mycobacterium kansasii [4], 8 µM (≈ 2.58 µg/mL); in the experiment with Mycobacterium kansasii [5], 32 µM (≈ 10.3 µg/mL); in [6], 16 µM (≈ 5.16 µg/mL). Moreover, the MIC with Mycobacterium kansasii [7] is 62.5 µM (≈ 20.2 µg/mL); against Mycobacterium kansasii [8], 32 µM (≈ 10.3 µg/mL); against Mycobacterium avium [9], 16 µM (≈ 5.16 µg/mL); against Mycobacterium avium [10], 16 µM (≈ 5.16 µg/mL).

In the case of `COc1ccc(Cl)cc1C(=S)Nc1cccc(Br)c1`, the MIC in experiment [1] was determined as 32 µM (≈ 11.4 µg/mL); in the experiment on Mycobacterium kansasii [2] it was 32 µM (≈ 11.4 µg/mL); with Mycobacterium kansasii [3], 16 µM (≈ 5.71 µg/mL); with Mycobacterium kansasii [4] it was 32 µM (≈ 11.4 µg/mL); with Mycobacterium kansasii [5], 32 µM (≈ 11.4 µg/mL); in experiment [6], 32 µM (≈ 11.4 µg/mL). Moreover, the MIC against Mycobacterium kansasii [7], against Mycobacterium kansasii [8], in the experiment with Mycobacterium avium [9] and with Mycobacterium avium [10] was 32 µM (≈ 11.4 µg/mL) each time.

With `COc1cc(Cl)ccc1C(=O)Nc1cccc([N+](=O)[O-])c1`, the MIC (in [1]; in the experiment on Mycobacterium kansasii [2]; with Mycobacterium kansasii [3]; against Mycobacterium kansasii [4]; with Mycobacterium kansasii [5]; in [6]) was 125 µM (≈ 38.3 µg/mL) each time. In addition, the MIC against Mycobacterium kansasii [7] came to 250 µM (≈ 76.7 µg/mL); against Mycobacterium kansasii [8] it was 250 µM (≈ 76.7 µg/mL); in the experiment with Mycobacterium avium [9] it was 125 µM (≈ 38.3 µg/mL); against Mycobacterium avium [10], 125 µM (≈ 38.3 µg/mL).

For `COc1ccc(Cl)cc1C(=O)Nc1ccc(Br)cc1`, the MIC was determined as 16 µM (≈ 5.45 µg/mL) in experiment [1]; 62.5 µM (≈ 21.3 µg/mL) with Mycobacterium kansasii [2]; 62.5 µM (≈ 21.3 µg/mL) against Mycobacterium kansasii [3]; 32 µM (≈ 10.9 µg/mL) in the experiment with Mycobacterium kansasii [4]; 62.5 µM (≈ 21.3 µg/mL) with Mycobacterium kansasii [5]; 16 µM (≈ 5.45 µg/mL) in experiment [6]. Further, the MIC in the experiment with Mycobacterium kansasii [7] was determined as 62.5 µM (≈ 21.3 µg/mL); in the experiment with Mycobacterium kansasii [8], 62.5 µM (≈ 21.3 µg/mL); against Mycobacterium avium [9], 16 µM (≈ 5.45 µg/mL); against Mycobacterium avium [10] it was 32 µM (≈ 10.9 µg/mL).

On to `COc1ccc(Cl)cc1C(=O)Nc1cccc(C(F)(F)F)c1`, for which the MIC turned out to be 4 µM (≈ 1.32 µg/mL) in experiment [1]; 4 µM (≈ 1.32 µg/mL) with Mycobacterium kansasii [2]; 4 µM (≈ 1.32 µg/mL) against Mycobacterium kansasii [3]; 4 µM (≈ 1.32 µg/mL) against Mycobacterium kansasii [4]; 16 µM (≈ 5.28 µg/mL) against Mycobacterium kansasii [5]; 16 µM (≈ 5.28 µg/mL) in experiment [6]. Moreover, the MIC with Mycobacterium kansasii [7] amounted to 16 µM (≈ 5.28 µg/mL); in the experiment with Mycobacterium kansasii [8], 4 µM (≈ 1.32 µg/mL); in the experiment with Mycobacterium avium [9], 125 µM (≈ 41.2 µg/mL); in the experiment with Mycobacterium avium [10], 125 µM (≈ 41.2 µg/mL).

For `COc1cc(Cl)ccc1C(=O)Nc1cccc(Cl)c1`, the MIC in [1] came to 125 µM (≈ 37 µg/mL); with Mycobacterium kansasii [2] it was 62.5 µM (≈ 18.5 µg/mL); in the experiment with Mycobacterium kansasii [3], 8 µM (≈ 2.37 µg/mL); with Mycobacterium kansasii [4], 62.5 µM (≈ 18.5 µg/mL); in the experiment with Mycobacterium kansasii [5], 125 µM (≈ 37 µg/mL); in experiment [6] it was 125 µM (≈ 37 µg/mL). For the same compound, the MIC was found to be 32 µM (≈ 9.48 µg/mL) against Mycobacterium kansasii [7], 32 µM (≈ 9.48 µg/mL) with Mycobacterium kansasii [8], 8 µM (≈ 2.37 µg/mL) against Mycobacterium avium [9] and 32 µM (≈ 9.48 µg/mL) against Mycobacterium avium [10].

In the case of `COc1ccc(Cl)cc1C(=S)Nc1ccc(Cl)c(Cl)c1`, the MIC in [1] was 8 µM (≈ 2.77 µg/mL); against Mycobacterium kansasii [2], 125 µM (≈ 43.3 µg/mL); in the experiment on Mycobacterium kansasii [3], 32 µM (≈ 11.1 µg/mL); with Mycobacterium kansasii [4], 62.5 µM (≈ 21.7 µg/mL); against Mycobacterium kansasii [5] it was 125 µM (≈ 43.3 µg/mL); in experiment [6] it was 8 µM (≈ 2.77 µg/mL). For the same compound, the MIC with Mycobacterium kansasii [7] was 62.5 µM (≈ 21.7 µg/mL); in the experiment with Mycobacterium kansasii [8] it was 62.5 µM (≈ 21.7 µg/mL); in the experiment on Mycobacterium avium [9] it was 32 µM (≈ 11.1 µg/mL); against Mycobacterium avium [10], 62.5 µM (≈ 21.7 µg/mL).

With `COc1ccc(Cl)cc1C(=S)Nc1cccc(Cl)c1`, the MIC in experiment [1] was 16 µM (≈ 5 µg/mL); with Mycobacterium kansasii [2], 16 µM (≈ 5 µg/mL); against Mycobacterium kansasii [3], 8 µM (≈ 2.5 µg/mL); against Mycobacterium kansasii [4] it was 16 µM (≈ 5 µg/mL); in the experiment on Mycobacterium kansasii [5] it was 32 µM (≈ 9.99 µg/mL); in [6] it was 16 µM (≈ 5 µg/mL). The MIC against Mycobacterium kansasii [7] is 16 µM (≈ 5 µg/mL); in the experiment with Mycobacterium kansasii [8] it was 16 µM (≈ 5 µg/mL); with Mycobacterium avium [9] it was 32 µM (≈ 9.99 µg/mL); against Mycobacterium avium [10], 32 µM (≈ 9.99 µg/mL).
